Data set [1] addresses T1, BCR/ABL p210 fusion protein (Homo sapiens, UniProt A1Z199). Put plainly: Inhibition of BCR/ABL p210 fusion protein autophosphorylation at Y245 in human […] cells at 0.01 to 3 uM measured after 2 hrs by immunoblotting. The class given is cell-based. In short, it runs like this: (§1)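 After an ice-cold PBS wash, cells were lysed in RIPA buffer (50 mM Tris pH 8.0) with protease and phosphatase inhibitors, and protein was quantified by BCA. Lysates were run on SDS-PAGE, transferred to PVDF and blocked in 5% milk/TBST. Phospho- and total proteins were probed by immunoblot with ECL detection; β-actin served as loading control.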

The target of data set [2] is T2, Mast/stem cell growth factor receptor Kit (Homo sapiens, UniProt P10721). Put plainly: Inhibition of c-KIT autophosphorylation at Y719 in human GISTT1 cells at 0.03 to 10 uM measured after 2 hrs by immunoblotting. The class given is cell-based. The procedure, abridged: as §1
T2 sequence (P10721 whole entry): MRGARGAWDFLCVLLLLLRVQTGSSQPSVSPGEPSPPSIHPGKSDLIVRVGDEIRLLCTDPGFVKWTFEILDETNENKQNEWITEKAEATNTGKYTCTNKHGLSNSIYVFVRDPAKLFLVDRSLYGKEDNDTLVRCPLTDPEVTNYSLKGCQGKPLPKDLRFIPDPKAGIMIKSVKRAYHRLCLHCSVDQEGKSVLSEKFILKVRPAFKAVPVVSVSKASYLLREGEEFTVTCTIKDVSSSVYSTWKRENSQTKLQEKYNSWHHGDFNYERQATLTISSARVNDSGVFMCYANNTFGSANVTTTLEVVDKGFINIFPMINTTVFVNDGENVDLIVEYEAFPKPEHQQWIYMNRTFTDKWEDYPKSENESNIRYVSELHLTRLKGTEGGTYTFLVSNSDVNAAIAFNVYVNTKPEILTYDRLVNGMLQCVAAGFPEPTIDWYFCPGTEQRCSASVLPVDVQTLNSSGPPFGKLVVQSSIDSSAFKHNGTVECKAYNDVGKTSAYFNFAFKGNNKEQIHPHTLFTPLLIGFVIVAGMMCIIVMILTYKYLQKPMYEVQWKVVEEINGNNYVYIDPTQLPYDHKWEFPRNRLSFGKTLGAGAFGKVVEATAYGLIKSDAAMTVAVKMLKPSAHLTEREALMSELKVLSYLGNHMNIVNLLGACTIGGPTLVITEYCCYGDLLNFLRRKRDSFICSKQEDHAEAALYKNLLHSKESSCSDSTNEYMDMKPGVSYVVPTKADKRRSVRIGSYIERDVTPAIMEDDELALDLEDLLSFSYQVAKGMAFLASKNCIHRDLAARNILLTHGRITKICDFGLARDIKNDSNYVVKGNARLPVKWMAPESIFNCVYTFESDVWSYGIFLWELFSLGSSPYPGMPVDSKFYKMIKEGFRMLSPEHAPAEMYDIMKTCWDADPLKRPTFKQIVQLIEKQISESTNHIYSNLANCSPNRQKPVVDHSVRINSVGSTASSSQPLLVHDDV
For orientation: In western blotting, separated proteins are transferred to a membrane and probed.

The nature of data set [3]: Mean residence time (0 to t) in Sprague-Dawley rat at 10 mg/kg, po. It counts as ADME, organism-based. The conditions noted are these: in vivo. In short, it runs like this: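 Male Sprague-Dawley rats, 6-8 weeks old, fasted overnight, dosed iv or po. Jugular vein blood (~0.2 mL, heparin) sampled at 1 min to 8 h (iv) or 5 min to 24 h (po). Plasma separated by centrifugation at 2-8 °C and stored at -80 °C before analysis.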

The nature of data set [4]: Anticancer activity against human K562 cells xenografted in nu/nu mouse assessed as tumor weight at 25 mg/kg administered via oral gavage measured after 28 days (reference value: 6.75 g). The class given is functional. In short, it runs like this: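 Female nu/nu mice received ten million K562 cells subcutaneously in the right flank, in PBS mixed 1:1 with Matrigel. Daily oral gavage began at 200-400 mm³ tumor size, with 4 or 5 mice per group. Dosing was 25, 50 or 100 mg/kg/d or vehicle (0.5% methylcellulose/0.4% Tween80) for 28 days. Body weight and tumor size were normalized to initial values, and final tumor weight was recorded. Data are mean ± SEM.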
For orientation: A xenograft is tissue or cells of one species grown in another, often human tumour cells in immunodeficient mice.

In data set [5] the target is Tyrosine-protein kinase ABL1 (Homo sapiens, UniProt P00519). Put plainly: Inhibition of C-terminal His-tagged human ABL1 expressed in baculovirus infected SF9 cells using Tyr 02 peptide as substrate measured after 1 hr by FRET based Z'Lyte assay.
Sequence of Tyrosine-protein kinase ABL1 (P00519 whole entry): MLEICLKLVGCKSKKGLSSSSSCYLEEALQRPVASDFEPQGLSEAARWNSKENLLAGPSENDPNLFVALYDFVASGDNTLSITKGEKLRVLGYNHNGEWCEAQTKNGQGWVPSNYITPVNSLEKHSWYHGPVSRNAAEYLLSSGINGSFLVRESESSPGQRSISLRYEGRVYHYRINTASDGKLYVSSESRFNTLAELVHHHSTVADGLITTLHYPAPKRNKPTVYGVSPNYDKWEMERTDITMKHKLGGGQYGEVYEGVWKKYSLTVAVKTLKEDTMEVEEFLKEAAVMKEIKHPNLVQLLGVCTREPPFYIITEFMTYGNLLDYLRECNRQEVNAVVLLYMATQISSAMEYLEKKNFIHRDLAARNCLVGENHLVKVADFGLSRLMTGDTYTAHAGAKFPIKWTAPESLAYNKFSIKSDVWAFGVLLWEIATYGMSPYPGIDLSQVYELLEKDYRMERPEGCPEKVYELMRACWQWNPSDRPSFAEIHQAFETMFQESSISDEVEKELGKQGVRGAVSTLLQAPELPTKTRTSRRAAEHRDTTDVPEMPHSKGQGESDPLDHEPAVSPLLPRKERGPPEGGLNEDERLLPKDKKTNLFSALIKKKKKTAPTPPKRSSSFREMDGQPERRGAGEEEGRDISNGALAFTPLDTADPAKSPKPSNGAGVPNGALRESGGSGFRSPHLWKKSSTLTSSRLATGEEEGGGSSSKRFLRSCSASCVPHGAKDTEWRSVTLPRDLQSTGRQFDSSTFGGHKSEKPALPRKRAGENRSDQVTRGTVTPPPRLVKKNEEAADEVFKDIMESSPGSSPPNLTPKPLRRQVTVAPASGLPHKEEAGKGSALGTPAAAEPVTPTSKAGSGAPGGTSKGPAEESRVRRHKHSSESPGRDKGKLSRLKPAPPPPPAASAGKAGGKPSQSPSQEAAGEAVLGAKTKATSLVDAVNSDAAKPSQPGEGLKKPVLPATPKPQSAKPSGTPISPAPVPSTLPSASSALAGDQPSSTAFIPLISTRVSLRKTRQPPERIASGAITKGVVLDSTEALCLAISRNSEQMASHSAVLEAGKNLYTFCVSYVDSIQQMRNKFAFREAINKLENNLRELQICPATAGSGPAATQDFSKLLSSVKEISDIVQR
The target of data set [6] is T2, Mast/stem cell growth factor receptor Kit. Put plainly: Inhibition of c-KIT mediated signaling pathways assessed as reduction in ERK1/2 phosphorylation at T202/Y204 in human GISTT1 cells at 0.03 to 10 uM measured after 2 hrs by immunoblotting. The class given is cell-based. The procedure, abridged: as §1
Data set [7] is described as follows: Cell cycle arrest in human GISTT1 cells assessed as accumulation at G0/G1 phase at 0.3 uM after 24 hrs by propidium iodide/RNase staining based flow cytometry. It counts as functional. In short, it runs like this:
(§2)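 Cells were exposed to serially diluted compound, then fixed in cold 70% ethanol overnight at -20 °C. They were stained with PI/RNase buffer for DNA-content cell-cycle analysis.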

In data set [8] the target is T1, BCR/ABL p210 fusion protein. Put plainly: Inhibition of BCR/ABL p210 fusion protein mediated signaling pathways assessed as reduction in Stat5 phosphorylation at Y694 in human KU812 cells at 0.01 to 3 uM measured after 2 hrs by immunoblotting. It counts as cell-based. The procedure, abridged:
as §1

The test system of data set [9] is BaF3. Put plainly: Inhibition of BCR/ABL p210 fusion protein M356T mutant (unknown origin) expressed in BAF3 cells assessed as growth inhibition measured after 72 hrs by CellTiter-Glo or CCK8 assay. It counts as cell-based. The note with it: Homo sapiens. The procedure, abridged:
(§3)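 BaF3 lines were made by retroviral transduction with kinase-fusion MSCV vectors packaged in HEK293T cells. Cells were selected with puromycin for 48 h, then selected again without IL-3 so growth depends on the introduced kinase. […] They were seeded at 1 to 2.5×10^4 cells/mL with compound dilutions and incubated 72 h. Viability was read by CellTiter-Glo luminescence or CCK-8 absorbance (450/655 nm), normalized to DMSO control; GI50 was curve-fitted from triplicate tests.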
Background: In ATP-based viability assays light output follows the ATP content of the culture.

Data set [10] addresses Serine/threonine-protein kinase 10 (Homo sapiens) (UniProt O94804). Kind of data set: Inhibition of LOK (unknown origin) assessed as residual activity at 1 uM by KINOMEscan binding assay relative to control.
The test system of data set [11] is BaF3. Put plainly: Inhibition of BCR/ABL p210 fusion protein F317L mutant (unknown origin) expressed in BAF3 cells assessed as growth inhibition measured after 72 hrs by CellTiter-Glo or CCK8 assay. The conditions noted are these: Homo sapiens. It counts as cell-based. In short, it runs like this: as §3
A short description of data set [12]: Cmax in Sprague-Dawley rat at 10 mg/kg, po. The class given is ADME, organism-based. On the set-up: dose 10 mg/kg, route oral. The note with it: in vivo. The procedure, abridged:
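Male Sprague-Dawley rats aged six to eight weeks were fasted overnight and then dosed iv or orally. Blood (~0.2 mL) was drawn from the jugular vein into heparin and kept on ice. Sampling was at 1 min to 8 h for iv and 5 min to 24 h for oral. Plasma was separated by centrifugation at 2-8 °C and stored at -80 °C until analysis.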

The next data set concerns GIST882. Put plainly: Induction of apoptosis in human GIST882 cells assessed as cleavage of PARP at 0.1 to 3 uM by Western blot analysis. The class given is functional, cell-based. The procedure, abridged:
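Cells were treated with DMSO or serially diluted compound for the indicated periods. They were washed in ice-cold PBS and lysed in RIPA buffer with protease/phosphatase inhibitors, and protein was quantified by BCA. Lysates were resolved by SDS-PAGE, transferred to PVDF and blocked in 5% milk/TBST. Blots were probed for PARP and caspase-3, with β-actin as loading control, and detected by ECL.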

The subject of data set [13] is Mast/stem cell growth factor receptor Kit (Homo sapiens), P10721 [D816V]. Put plainly: Inhibition of Tel-fused c-KIT D816V mutant (unknown origin) expressed in BAF3 cells assessed as growth inhibition measured after 72 hrs by CellTiter-Glo or CCK8 assay. The class given is cell-based. The procedure, abridged: as §3
Data set [14] concerns the target T2, Mast/stem cell growth factor receptor Kit. Kind of data set: Inhibition of recombinant C-terminal polyhistidine-tagged human c-KIT expressed in mammalian expression system assessed as residual activity at 1 uM using Tyr 06 peptide as substrate measured after 1hr by FRET based Z'Lyte assay relative to control.
Data set [15] addresses Discoidin domain-containing receptor 2 (Homo sapiens, UniProt Q16832). Put plainly: Inhibition of recombinant His-tagged human DDR2 cytoplasmic domain expressed in baculovirus expression system measured after 1 hr by FRET based Z'Lyte assay. In short, it runs like this: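 Z'-LYTE FRET biochemical kinase assay run by Invitrogen on selected kinases identified from binding profiling; IC50 from dose-response.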

Data set [16] addresses T2, Mast/stem cell growth factor receptor Kit. Kind of data set: Inhibition of c-KIT autophosphorylation at Y823 in human GISTT1 cells at 0.03 to 10 uM measured after 2 hrs by immunoblotting. The class given is cell-based. In short, it runs like this: as §1
In data set [17] the target is T3, Tyrosine-protein kinase Lck (Homo sapiens, UniProt P06239). Kind of data set: Inhibition of recombinant C-terminal His-tagged human LCK cytoplasmic domain expressed in baculovirus expression system assessed as residual activity at 1 uM measured after 1 hr by FRET based Z'Lyte assay relative to control.
T3 sequence (P06239 2-509 limits assumed): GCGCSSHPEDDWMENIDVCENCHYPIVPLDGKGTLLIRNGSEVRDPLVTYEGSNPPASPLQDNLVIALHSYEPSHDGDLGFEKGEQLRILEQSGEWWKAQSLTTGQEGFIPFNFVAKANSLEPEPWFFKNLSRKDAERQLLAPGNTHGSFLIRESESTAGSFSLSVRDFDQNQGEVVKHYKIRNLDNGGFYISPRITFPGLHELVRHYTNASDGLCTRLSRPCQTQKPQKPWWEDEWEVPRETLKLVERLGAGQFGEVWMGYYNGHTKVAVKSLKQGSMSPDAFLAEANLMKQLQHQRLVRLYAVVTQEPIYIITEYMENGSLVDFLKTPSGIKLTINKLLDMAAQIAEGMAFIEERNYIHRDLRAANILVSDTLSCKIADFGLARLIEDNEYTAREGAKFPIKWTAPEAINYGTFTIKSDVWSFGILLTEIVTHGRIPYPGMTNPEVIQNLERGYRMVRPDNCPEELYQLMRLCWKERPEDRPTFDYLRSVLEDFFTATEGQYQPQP
The target in data set [18] is T3, Tyrosine-protein kinase Lck. The conditions noted are these: BaF3.
Data set [19] can be described thus: Cell cycle arrest in human K562 cells assessed as accumulation at G0/G1 phase at 1 uM after 24 hrs by propidium iodide/RNase staining based flow cytometry. The class given is functional. In short, it runs like this: as §2
For data set [20], the target named is T2, Mast/stem cell growth factor receptor Kit. The conditions noted are these: 1 uM.
Data set [21] shares this target. The conditions noted are these: 1 uM. The source holds these as a separate data set.

This is an account of results in ChEMBL document CHEMBL3877303 (J Med Chem, 2017).

Activity calls are given as the source filed them. The rule behind the calls is not given here.

T1 sequence (A1Z199 1-97): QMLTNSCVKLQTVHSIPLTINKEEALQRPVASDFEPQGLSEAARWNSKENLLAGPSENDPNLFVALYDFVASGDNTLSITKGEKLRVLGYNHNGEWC
Sequence of Mast/stem cell growth factor receptor Kit (Homo sapiens), P10721 [D816V] (P10721 whole entry D816V, the tested form may be a part): as the sequence (P10721 whole entry) above, with D816V counted along it
Sequence of Discoidin domain-containing receptor 2 (Q16832 whole entry, the tested form may be a part): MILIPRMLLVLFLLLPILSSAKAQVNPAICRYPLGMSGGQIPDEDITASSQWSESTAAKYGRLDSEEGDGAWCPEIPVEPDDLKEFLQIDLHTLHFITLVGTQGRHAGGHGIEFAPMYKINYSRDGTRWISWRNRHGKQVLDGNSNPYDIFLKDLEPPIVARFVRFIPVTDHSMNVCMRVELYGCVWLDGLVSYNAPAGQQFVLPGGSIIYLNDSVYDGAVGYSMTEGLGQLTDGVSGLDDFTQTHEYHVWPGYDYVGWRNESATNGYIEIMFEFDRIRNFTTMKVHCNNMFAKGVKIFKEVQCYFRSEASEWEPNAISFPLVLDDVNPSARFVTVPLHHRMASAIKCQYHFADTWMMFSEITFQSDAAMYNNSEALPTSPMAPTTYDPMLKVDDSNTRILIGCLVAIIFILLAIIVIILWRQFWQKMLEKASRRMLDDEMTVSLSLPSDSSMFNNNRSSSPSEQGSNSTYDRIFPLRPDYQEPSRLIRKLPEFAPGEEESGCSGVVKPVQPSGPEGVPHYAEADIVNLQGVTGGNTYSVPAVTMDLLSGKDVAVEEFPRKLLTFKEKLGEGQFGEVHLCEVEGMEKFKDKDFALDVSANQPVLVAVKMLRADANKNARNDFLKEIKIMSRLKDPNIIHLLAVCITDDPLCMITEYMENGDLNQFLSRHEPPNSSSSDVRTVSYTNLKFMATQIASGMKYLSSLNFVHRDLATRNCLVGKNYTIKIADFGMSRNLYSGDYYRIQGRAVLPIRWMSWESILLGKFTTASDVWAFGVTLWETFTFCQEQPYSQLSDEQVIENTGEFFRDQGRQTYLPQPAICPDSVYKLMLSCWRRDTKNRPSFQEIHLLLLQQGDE
Sequence of Serine/threonine-protein kinase 10 (Homo sapiens) (O94804 whole entry, looked up, the tested form may be a part): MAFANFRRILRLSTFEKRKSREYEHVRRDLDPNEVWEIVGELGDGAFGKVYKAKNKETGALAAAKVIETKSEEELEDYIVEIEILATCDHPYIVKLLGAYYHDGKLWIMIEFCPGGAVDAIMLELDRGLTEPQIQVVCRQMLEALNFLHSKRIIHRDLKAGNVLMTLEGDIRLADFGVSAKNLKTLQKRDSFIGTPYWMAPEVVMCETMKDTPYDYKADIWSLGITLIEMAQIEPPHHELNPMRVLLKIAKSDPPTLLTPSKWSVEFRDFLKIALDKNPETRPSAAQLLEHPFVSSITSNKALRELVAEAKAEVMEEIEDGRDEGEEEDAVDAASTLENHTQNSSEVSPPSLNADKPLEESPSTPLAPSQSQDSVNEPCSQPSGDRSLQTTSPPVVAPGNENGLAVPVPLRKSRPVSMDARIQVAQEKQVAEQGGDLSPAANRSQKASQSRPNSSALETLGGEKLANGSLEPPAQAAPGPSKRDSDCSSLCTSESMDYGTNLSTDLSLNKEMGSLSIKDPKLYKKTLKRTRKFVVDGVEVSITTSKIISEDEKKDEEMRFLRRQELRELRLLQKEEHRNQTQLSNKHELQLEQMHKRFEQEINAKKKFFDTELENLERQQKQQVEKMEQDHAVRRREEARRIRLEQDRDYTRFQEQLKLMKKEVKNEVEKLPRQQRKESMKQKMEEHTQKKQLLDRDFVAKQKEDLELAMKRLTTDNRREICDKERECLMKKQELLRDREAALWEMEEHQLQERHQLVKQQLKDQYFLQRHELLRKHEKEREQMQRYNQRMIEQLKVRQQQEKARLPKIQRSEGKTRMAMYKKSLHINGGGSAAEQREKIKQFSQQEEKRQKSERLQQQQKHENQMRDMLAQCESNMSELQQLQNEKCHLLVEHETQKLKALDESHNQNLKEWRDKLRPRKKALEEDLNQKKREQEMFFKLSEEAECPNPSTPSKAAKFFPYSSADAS

What is called MRT last is the average time that molecules of a dose stay in the body. For orientation: IC50 means the midpoint of a concentration-inhibition curve. For orientation: GI50 means the concentration that inhibits growth by half. As a reminder, the Cmax is the peak of the concentration-time curve. Consider `Cc1ccc(C(=O)N2CCC(Oc3cc(NC(=O)c4ccc(CN5CCN(C)CC5)c(C(F)(F)F)c4)ccc3C)CC2)cn1`, for which the inhibition result in [1], in [2], in data set [6], in data set [8] and in data set [16] was “Active” each time. The compound also gave an MRT last in [3] of 5.75 h. Moreover, the Activity in data set [4] was 7.46 g; in data set [10], 0.6%; in data set [14], 0.8%; in data set [17], 0.55%. Also, the IC50 in [5] was determined as 0.046 µM; in [15] it was 0.325 µM. The outcome (in data set [7]; in the data set on GIST882) was Active. For the same compound, the GI50 in the data set with BaF3 [9] turned out to be 0.27 µM; with BaF3 [11], 0.67 µM; in data set [13] it was 5.06 µM; in data set [18] it was 0.386 µM. Also, the concentration in [12] peaked (Cmax) at 0.223 µg/mL.
Consider `Cc1ccc(NC(=O)c2ccc(CN3CCN(C)CC3)cc2)cc1Nc1nccc(-c2cccnc2)n1` [IMATINIB], for which, in [19], the outcome was Active. Besides, the inhibition entry in [20] and in data set [21] was “Active” throughout.
